mIAP activ – increases mouse intestinal alkaline phosphatase activity | muIAP, CDP-Star luminescence, 30 min; stronger effect = higher value; 1 = vehicle-only enzyme signal, 0 = enzyme-free wells | activation factor at 10 µM | 330,000 compounds, 0.24% hits | AID 2805;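 active = activation factor of at least 2 at 20 µM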
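Assay system: mouse IAP enzyme / Compound: DMSO-dissolved test compounds / Timing: 30 min, room temperature / Measured by: luminescence from enzymatic CDP-Star hydrolysis / Control set: DMSO-only wells, enzyme-free buffer wells as negative control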
hIAP block – blocks human intestinal alkaline phosphatase. purified IAP, CDP-Star luminescence, 30 min. inhibition, % at 10 µM. P09923. 330,000 compounds, 0.12% hits;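 active = inhibition reaching a set limit with compound at 10 µM in the primary screen, cut at about 35% in these data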;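 also: plate controls were DMSO wells with enzyme for no effect and no-enzyme buffer wells for full effect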
Target sequence (P09923 whole entry, looked up): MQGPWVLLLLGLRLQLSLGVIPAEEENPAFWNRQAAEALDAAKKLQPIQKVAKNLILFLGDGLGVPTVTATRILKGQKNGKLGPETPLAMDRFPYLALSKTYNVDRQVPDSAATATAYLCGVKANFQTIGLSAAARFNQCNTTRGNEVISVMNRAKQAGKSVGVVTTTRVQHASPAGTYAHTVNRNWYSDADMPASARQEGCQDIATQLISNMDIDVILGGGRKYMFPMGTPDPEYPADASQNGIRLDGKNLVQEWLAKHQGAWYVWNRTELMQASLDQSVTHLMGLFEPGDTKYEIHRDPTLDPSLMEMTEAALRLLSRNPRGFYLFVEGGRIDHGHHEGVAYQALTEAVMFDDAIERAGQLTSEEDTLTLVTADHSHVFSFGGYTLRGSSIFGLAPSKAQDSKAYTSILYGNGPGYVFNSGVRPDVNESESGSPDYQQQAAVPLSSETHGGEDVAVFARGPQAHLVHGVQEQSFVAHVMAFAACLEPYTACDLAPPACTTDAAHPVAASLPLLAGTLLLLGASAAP
mIAP inh – blocks mouse intestinal alkaline phosphatase; purified mouse IAP, CDP-Star luminescence, 30 min; inhibition, % at 10 µM; 330,000 compounds, 0.2% hits; AID 2806;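 active = inhibition of at least 40% at 10 µM in the primary screen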;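 also: plate controls were DMSO with enzyme for no effect and no enzyme wells for full effect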
bIAP activator – increases bovine intestinal alkaline phosphatase activity; activation factor at 20 µM; purified bovine IAP, CDP-star luminescence, 30 min; stronger effect = higher value; fold of DMSO-control signal, blank-subtracted; 200,000 compounds, 0.17% hits;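 active = activation factor of 2 or more at 20 µM, a signal rise over negative controls twice the positive control's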
hIAP activ – human IAP activation; 330,000 compounds, 0.16% hits; activation factor at 10 µM; AID 2524; P09923; purified human IAP, CDP-Star luminescence, 30 min; stronger effect = higher value; 1 = vehicle-only enzyme, 0 = enzyme-free background;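 active = activation factor of the enzyme at least 2-fold when tested at 20 µM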
bIAP inh – intestinal alkaline phosphatase (bovine) inhibition; 190,000 tested, under 10 active; AID 1019; purified bovine IAP, CDP-star luminescence, 30 min; inhibition, % at 20 µM;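 active = over 50% inhibition of intestinal alkaline phosphatase at 20 µM in the single-dose screen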
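Incubation: 30 min reaction at room temperature / Material: purified bovine intestinal alkaline phosphatase (IAP) enzyme / Input: enzyme at 1/65,000,000 dilution / Dosing: 20 µM single dose / Signal: CDP-star luminescence signal / Reagent: CDP-star chemiluminescent phosphatase substrate, 30 µM final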
hIAP act conf – human IAP activation confirmation; shares compounds with hIAP activ; purified IAP, CDP-Star luminescence, 30 min; stronger effect = lower value; activation (%Activity, negative = activation), % at 8.3 µM; 880 compounds, 10% hits;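 active = at least twofold enzyme activation in any of six single-dose repeats, which the averaged readout prints as negative percent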
The depositor's hits bear a star; x = not tested or not shown; ! = a repeat was not active. This is a sample that favours compounds with a hit; in the whole collection about 0.79% have one here.

SMILES	mIAP activ	hIAP block	mIAP inh	bIAP activator	hIAP activ	bIAP inh	hIAP act conf
O=C(O)c1c2c(nc3ccc(S(=O)(=O)N4CCC(C(=O)NC5CCCCCC5)CC4)cc13)CCCC2	0.98	7	2	1.2	0.93	-16	x
CC(Sc1ccc(Cl)cc1)C(=O)NNC(=O)c1ccccc1O (stereo unspecified)	0.82	-148	18	x	2.5*	x	-20
Oc1cccc(C=Nc2cccc3ccccc23)c1O	0.62	-5	38	x	1.1	x	x
CCCCCC(=O)Nc1ccc(Cl)cn1	1.2	70*	-21	1	0.3	-2	-33
O=C(NC(=S)Nc1ncc(Br)cc1Br)c1ccccc1	0.89	9	11	x	0.91	x	x
CCc1ccc(N(CC(=O)NC(C)C)C(=O)CCC(=O)Nc2ccccn2)cc1	1.1	-4	-14	x	1	x	x
O=C(NCCCN1CCOCC1)c1ccc2c(c1)N(Cc1ccc(Cl)cc1)C(=O)c1ccccc1S2=O (stereo unspecified)	0.92	37*	8	x	0.63	x	-48*
Cc1ccc(Nc2ncc3c(n2)CC(C)(C)CC3=O)cc1	0.94	9	6	1.1	0.91	-12	x
CCCCCCc1nc(C(N)=O)c2[nH]c(=O)n(-c3ccccc3F)c2n1	1.1	-110	-9	x	2.1*	x	-15
O=C(NCCCN1CCOCC1)C(=O)N/N=C/c1ccccc1O	1.2	-100	-18	x	2*	x	28
Cc1ccc(C(=O)NCC(=O)N/N=C/c2sccc2C)cc1[N+](=O)[O-]	0.88	-1	12	1.1	1	-10	x
CCOc1cccc(/C=N/NC(=S)Nc2cc(S(=O)(=O)N3CCOCC3)ccc2N2CCOCC2)c1O	1	-114	0	1	2.1*	2	1
O=c1oc2cc(OCc3ccc(F)cc3F)ccc2cc1-c1ccc2ccccc2n1	1.1	-14	-8	1	1.1	2	x
COc1ccc(C(=O)Nc2cccc3c2C(=O)NC3=O)cc1S(=O)(=O)N1CCOCC1	0.93	36*	7	1.1	0.64	-7	-85*
CN(C(=O)Cn1cccc1C1=NC(c2ccccc2)CO1)c1ccccc1 (stereo unspecified)	0.95	38*	5	1	0.62	-4	-55
O=c1ccc2cc(O)c(O)cc2o1	0.61	40*	39	1	0.6	1	-18
CCOC(=O)c1cnc(-n2nc(C)cc2C)nc1NNc1nc(C)cc(C)n1	0.66	-100	34	x	2	x	72
CCOCCCNc1nc2c(C)cccn2c(=O)c1/C=C1\SC(=S)N(C(C)CC)C1=O (stereo unspecified)	0.7	36*	30	x	0.64	x	0
CC1=NN(c2ccccc2)C(=O)/C1=C\C=C1/N(C)c2ccccc2C1(C)C	0.64	33	36	1.1	0.67	-7	x
CCCCCN(C(=O)CCC(=O)OCC(=O)c1ccc(C(C)CC)cc1)c1c(N)n(CCCC)c(=O)[nH]c1=O (stereo unspecified)	0.96	-4	4	x	1	x	x
CCc1ccc([C@@H]2CC=C(C(=O)O)[C@H](c3ccc(F)cc3)N2S(=O)(=O)c2ccc(C)cc2)cc1	0.98	-9	2	x	1.1	x	x
O=c1c(Cl)c(NCc2ccccc2)cnn1C12CC3CC(CC(C3)C1)C2	1.1	15	-6	1	0.85	5	x
O=C(Nc1ccc(F)cc1)C1CCCCC1	0.99	-11	1	1.1	1.1	-6	x
Cc1ccc2occ(/C=N/NC(=O)c3ccncc3)c(=O)c2c1	0.9	-131	10	x	2.3*	x	-31
COc1ccccc1CNC(=O)CC12CC3CC(CC(Br)(C3)C1)C2	1	-4	-4	x	1	x	x
SMILES	mIAP activ	hIAP block	mIAP inh	bIAP activator	hIAP activ	bIAP inh	hIAP act conf
COc1ccc(-n2ccn(CC(=O)Nc3ccc(OC)cc3OC)c(=O)c2=O)cc1	1	44*	-1	x	0.56	x	-1
Cc1nnc(NC(=O)C2CC(=O)N(c3ccc4c(c3)OCCO4)C2)s1 (stereo unspecified)	1	-2	-1	x	1	x	x
CCCN1C(=O)/C(=C2/C=Cc3ccccc3N2CC)SC1=S	0.66	38*	34	1	0.62	4	6
CCOc1cc(C(=O)Nc2ccc(C(=O)NCCN(CC)CC)cc2)ccc1OCC(=O)N1CCOCC1	0.94	14	6	x	0.86	x	x
CC(=O)c1ccccc1NC(=O)COC(=O)Cc1cccc(C(F)(F)F)c1	1.1	8	-7	x	0.93	x	x
O=C(NCc1n[nH]c(=S)n1-c1ccc(F)cc1)c1ccco1	1	-12	-4	0.9	1.1	10	x
O=c1c2cc(O)c(O)cc2oc2cc(O)c(C3OC(CO)C(O)C(O)C3O)c(O)c12 (stereo unspecified)	0.69	82*	30	x	0.18	x	-148*
COC(=O)C1=CO[C@@H](O[C@@H]2O[C@H](CO)[C@@H](O)[C@H](O)[C@H]2O)C2C1CC(O)O[C@H]2C (stereo partly specified)	0.92	6	8	x	0.94	x	x
CCOC(=O)c1ccc(Oc2cn[nH]c2-c2ccc(OCC(=O)NN)cc2O)cc1	0.94	-136	6	x	2.4*	x	4
CCCCCCC(=O)N=Nc1c(O)[nH]c2ccc([N+](=O)[O-])cc12	0.83	-16	17	1.2	1.2	-17	x
CC1CN(C(=O)c2cc(-c3ccc(Cl)s3)nc3ccccc23)CC(C)O1 (stereo unspecified)	0.98	10	2	x	0.9	x	x
CCn1c(C)nc2cc(C(=O)NNC(=S)Nc3ccc(Cl)cc3Cl)ccc21	1.1	-114	-14	0.9	2.1*	7	-44
COCCn1cnnc1SCC(=O)Nc1sc2c(c1C#N)CCC2	0.96	-10	4	x	1.1	x	x
CCOC(=O)/C(=N\Nc1ccc(OC)cc1)c1csc(Nc2ccccc2)n1	0.9	39*	10	0.8	0.61	23	-2
O=C(O)c1ccccc1C(=O)NCCCn1ccnc1	1.1	-42	-13	x	1.4	x	x
Cc1cc(=O)[nH]c(SCc2ccc(Cl)cc2Cl)n1	0.9	6	10	x	0.94	x	x
COc1ccc(C(=O)NCC(=O)NCC(c2ccco2)N(C)C)cc1OC (stereo unspecified)	0.96	44*	4	0.9	0.56	9	6
Cn1c(/C(C#N)=C(\O)c2ccc(Br)s2)nc2ccccc21	0.95	47*	5	x	0.53	x	27
COC(=O)c1cccc(NC(=S)NCCC2=CCCCC2)c1	1.8	8	-82	1	0.92	3	x
O=C(Cc1ccc(Cl)c(Cl)c1)NNC(=S)NCC1CCCO1 (stereo unspecified)	0.95	-107	4	x	2.1*	x	-98*
CCOc1cc(/C=C2\SC(=S)N(N3CCOCC3)C2=O)ccc1O	0.62	39*	38	x	0.61	x	-33
C=C1CC[C@H](O)C/C1=C/C=C1\CCC[C@]2(C)[C@@H]([C@H](C)/C=C/[C@H](C)C(C)C)CC[C@@H]12	0.87	-2	13	x	1	x	x
Cc1cccc(NC(=O)CCc2ccc(C)o2)c1	0.99	37*	1	1	0.63	-3	-26
COc1ccc(-n2nc3c(N4CCC(C(=O)NCc5cccc(C)c5)CC4)nnc(C)c3c2C)cc1	1.3	-121	-27	x	2.2*	x	-42
